Converted amounts (≈) assume the structure as drawn.
How the values were obtained:
Vasopressin V2 receptor = Vasopressin V2 receptor (Homo sapiens, UniProt P30518); assay: Antagonist activity at human cloned vasopressin V2 receptor by cell based beta lactamase assay; type: functional
Rattus norvegicus [1] = assay: Volume of distribution in rat at 0.5 mg/kg, po; type: ADME, organism-based; design: dose 0.5 mg/kg, route oral; conditions: in vivo
Oxytocin receptor = target: T1, Oxytocin receptor (Homo sapiens, UniProt P30559); assay: Antagonist activity at human cloned oxytocin receptor by cell based beta lactamase assay; type: functional
T1 sequence (P30559 whole entry): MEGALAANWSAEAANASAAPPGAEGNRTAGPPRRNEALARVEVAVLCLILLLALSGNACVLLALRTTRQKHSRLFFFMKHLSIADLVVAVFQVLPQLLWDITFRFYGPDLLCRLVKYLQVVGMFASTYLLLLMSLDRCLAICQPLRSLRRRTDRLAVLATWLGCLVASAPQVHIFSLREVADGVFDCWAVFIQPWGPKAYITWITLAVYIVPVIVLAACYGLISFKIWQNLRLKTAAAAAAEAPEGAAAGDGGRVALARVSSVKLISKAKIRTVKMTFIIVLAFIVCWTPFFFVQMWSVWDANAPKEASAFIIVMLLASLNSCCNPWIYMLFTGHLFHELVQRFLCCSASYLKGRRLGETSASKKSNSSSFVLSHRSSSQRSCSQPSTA

Vasopressin V1a receptor = Vasopressin V1a receptor (Homo sapiens, UniProt P37288); assay: Antagonist activity at human cloned vasopressin V1a receptor by cell based beta lactamase assay; type: functional
Liver microsomes = assay: Intrinsic clearance in human liver microsomes; type: ADME, Microsome
[2] = Aqueous solubility at pH 7.5; type: physicochemical; conditions: buffer
Outline: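 Aqueous solubility was measured on fully crystalline material at pH 7.5.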

[3] = Clearance in rat at 2 mg/kg, po; type: ADME, organism-based; design: dose 2 mg/kg, route oral; conditions: in vivo
Outline: (§1)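 Pharmacokinetic parameters from oral dosing of a suspension of fully crystalline material, at 2 mg/Kg in rat and 0.2 mg/Kg in dog.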

[4] = Half life in rat at 2 mg/kg, po; type: ADME, organism-based; design: dose 2 mg/kg, route oral; conditions: in vivo; outline: as §1
Rattus norvegicus [5] = assay: Volume of distribution in rat at 2 mg/kg, po; type: ADME, organism-based; design: dose 2 mg/kg, route oral; conditions: in vivo; outline: as §1
[6] = Oral bioavailability in rat at 2 mg/kg; type: ADME, organism-based; conditions: in vivo
Outline: (§2)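 Oral bioavailability from oral dosing of a suspension of fully crystalline material, at 2 mg/Kg in rat and 0.2 mg/Kg in dog, calculated by comparison with iv pharmacokinetic data.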

[7] = Clearance in dog at 0.2 mg/kg, po; type: ADME, organism-based, Canis lupus familiaris; design: dose 0.2 mg/kg, route oral; conditions: in vivo; outline: as §1
[8] = Half life in dog at 0.2 mg/kg, po; type: ADME, organism-based, Canis lupus familiaris; design: dose 0.2 mg/kg, route oral; conditions: in vivo; outline: as §1
Canis familiaris = assay: Volume of distribution in dog at 0.2 mg/kg, po; type: ADME, organism-based, Canis lupus familiaris; design: dose 0.2 mg/kg, route oral; conditions: in vivo; outline: as §1
[9] = Oral bioavailability in dog at 0.2 mg/kg, po; type: ADME, organism-based, Canis lupus familiaris; conditions: in vivo; outline: as §2
Substance-P receptor = Substance-P receptor (Homo sapiens, UniProt P25103); assay: Binding affinity to NK1 receptor
[10] = target: Kappa-type opioid receptor (Homo sapiens, UniProt P41145); assay: Binding affinity to kappa opioid receptor
[11] = target: Growth hormone secretagogue receptor type 1 (Homo sapiens, UniProt Q92847); assay: Binding affinity to ghrelin receptor
Sequence of Growth hormone secretagogue receptor type 1 (Q92847 whole entry): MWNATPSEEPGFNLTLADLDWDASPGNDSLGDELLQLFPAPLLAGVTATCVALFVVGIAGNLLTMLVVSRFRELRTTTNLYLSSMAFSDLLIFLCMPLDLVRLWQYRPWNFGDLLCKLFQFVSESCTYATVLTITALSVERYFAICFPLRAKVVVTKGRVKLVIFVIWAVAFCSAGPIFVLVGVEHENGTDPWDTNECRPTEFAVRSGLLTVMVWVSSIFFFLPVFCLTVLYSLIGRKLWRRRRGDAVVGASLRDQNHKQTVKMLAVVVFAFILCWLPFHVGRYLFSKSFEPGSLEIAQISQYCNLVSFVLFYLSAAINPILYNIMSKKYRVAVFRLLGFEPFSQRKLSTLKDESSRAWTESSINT

Sequence of Vasopressin V1a receptor (P37288 whole entry): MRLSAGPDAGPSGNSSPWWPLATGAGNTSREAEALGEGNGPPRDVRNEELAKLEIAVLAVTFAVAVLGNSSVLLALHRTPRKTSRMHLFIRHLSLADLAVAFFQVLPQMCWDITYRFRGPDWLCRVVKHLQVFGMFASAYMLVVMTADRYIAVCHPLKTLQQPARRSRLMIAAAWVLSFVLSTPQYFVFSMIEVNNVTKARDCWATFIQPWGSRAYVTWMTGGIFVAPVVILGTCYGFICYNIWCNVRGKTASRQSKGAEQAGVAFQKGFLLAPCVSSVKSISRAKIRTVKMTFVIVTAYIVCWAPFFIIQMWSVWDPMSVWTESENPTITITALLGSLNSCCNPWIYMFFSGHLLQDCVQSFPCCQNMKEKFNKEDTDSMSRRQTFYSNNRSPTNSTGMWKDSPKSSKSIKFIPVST
Sequence of Vasopressin V2 receptor (P30518 whole entry): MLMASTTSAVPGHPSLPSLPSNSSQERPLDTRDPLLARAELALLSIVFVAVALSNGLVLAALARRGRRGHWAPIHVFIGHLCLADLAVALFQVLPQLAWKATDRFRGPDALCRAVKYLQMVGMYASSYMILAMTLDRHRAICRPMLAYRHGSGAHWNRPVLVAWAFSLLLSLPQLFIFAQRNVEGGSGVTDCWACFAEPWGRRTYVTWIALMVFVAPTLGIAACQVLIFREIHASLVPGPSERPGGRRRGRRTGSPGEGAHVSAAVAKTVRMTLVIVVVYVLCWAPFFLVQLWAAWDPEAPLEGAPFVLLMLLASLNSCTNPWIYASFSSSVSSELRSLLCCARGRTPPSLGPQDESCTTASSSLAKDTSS
Sequence of Substance-P receptor (P25103 whole entry): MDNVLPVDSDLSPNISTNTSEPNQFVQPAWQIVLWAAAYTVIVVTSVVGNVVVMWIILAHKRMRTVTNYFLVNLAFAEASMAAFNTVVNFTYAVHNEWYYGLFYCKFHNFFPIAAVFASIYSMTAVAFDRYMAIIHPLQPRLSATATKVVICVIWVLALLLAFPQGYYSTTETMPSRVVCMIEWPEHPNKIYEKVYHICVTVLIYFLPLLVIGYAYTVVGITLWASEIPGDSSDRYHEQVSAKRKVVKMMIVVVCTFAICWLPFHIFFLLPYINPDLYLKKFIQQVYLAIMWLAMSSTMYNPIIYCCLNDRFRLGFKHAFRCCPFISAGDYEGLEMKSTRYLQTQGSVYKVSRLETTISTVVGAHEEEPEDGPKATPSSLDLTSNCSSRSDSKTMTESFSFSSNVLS
Sequence of Kappa-type opioid receptor (P41145 whole entry): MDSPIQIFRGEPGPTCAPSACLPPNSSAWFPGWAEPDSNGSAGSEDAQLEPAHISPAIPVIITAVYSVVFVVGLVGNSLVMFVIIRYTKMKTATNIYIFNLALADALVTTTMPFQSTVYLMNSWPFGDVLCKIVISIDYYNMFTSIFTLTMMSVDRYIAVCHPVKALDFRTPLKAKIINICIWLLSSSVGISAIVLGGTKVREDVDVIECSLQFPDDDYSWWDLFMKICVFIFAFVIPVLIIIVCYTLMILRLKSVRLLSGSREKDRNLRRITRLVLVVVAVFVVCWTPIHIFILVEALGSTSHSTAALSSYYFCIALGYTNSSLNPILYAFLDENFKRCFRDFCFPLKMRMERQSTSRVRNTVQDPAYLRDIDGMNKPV

SMILES: COc1ccc(-n2c(C)nnc2-c2cnc(-c3ccc(F)cc3C)cn2)cn1
- Ki (Vasopressin V2 receptor): > 10 µM
- Vd (Rattus norvegicus [1]): 4.4 L/kg

SMILES: COc1ccc(-n2c(C)nnc2N2CC(Oc3ccc(F)cc3Cl)C2)cn1
- Ki (Oxytocin receptor): 0.0284 µM
- Ki (Vasopressin V1a receptor): 2.43 µM
- Ki (Vasopressin V2 receptor): > 10 µM
- clearance (Liver microsomes): 22 µL/min/mg

SMILES: COCc1nnc(N2CC(Oc3ccc(F)cc3C)C2)n1-c1ccc(OC)nc1
- Ki (Oxytocin receptor): 0.0184 µM
- Ki (Vasopressin V1a receptor): 0.719 µM
- Ki (Vasopressin V2 receptor): 1.19 µM

SMILES: COCc1nnc(N2CC[C@@H](Oc3ccccc3C)C2)n1-c1ccc(OC)nc1
- Ki (Oxytocin receptor): 0.0285 µM
- Ki (Vasopressin V1a receptor): 0.255 µM
- Ki (Vasopressin V2 receptor): > 10 µM

SMILES: COc1ccc(-n2c(C)nnc2N2CC(Oc3ccccc3Cl)C2)cn1
- Ki (Oxytocin receptor): 0.0551 µM
- Ki (Vasopressin V1a receptor): 1.94 µM
- Ki (Vasopressin V2 receptor): > 10 µM

SMILES: COCc1nnc(N2CC(Oc3ccccc3Cl)C2)n1-c1ccc(OC)nc1
- Ki (Oxytocin receptor): 0.0325 µM
- Ki (Vasopressin V1a receptor): 1.34 µM
- Ki (Vasopressin V2 receptor): > 10 µM
- clearance (Liver microsomes): 21 µL/min/mg

SMILES: COc1ccc(-n2c(C)nnc2N2CC[C@@H](Oc3ccc(F)cc3C)C2)cn1
- Ki (Oxytocin receptor): 0.0318 µM
- Ki (Vasopressin V1a receptor): 0.941 µM
- Ki (Vasopressin V2 receptor): > 10 µM
- clearance (Liver microsomes): 95 µL/min/mg

SMILES: COc1ccc(-n2c(C)nnc2N2CCC(Oc3ccccc3)CC2)cn1
- Ki (Oxytocin receptor): 0.114 µM
- Ki (Vasopressin V1a receptor): 0.127 µM
- Ki (Vasopressin V2 receptor): > 10 µM

SMILES: COc1ccc(-n2c(C)nnc2N2CCC(Oc3ccccc3C)CC2)cn1
- Ki (Oxytocin receptor): 0.0054 µM
- Ki (Vasopressin V1a receptor): 0.0216 µM
- Ki (Vasopressin V2 receptor): > 10 µM

SMILES: COc1ccc(-n2c(C)nnc2N2CCC(Oc3ccc(F)cc3C)CC2)cn1
- Ki (Vasopressin V1a receptor): 0.111 µM
- Ki (Vasopressin V2 receptor): > 10 µM
- clearance (Liver microsomes): 23 µL/min/mg

SMILES: COCc1nnc(N2CCC(Oc3ccccc3C)CC2)n1-c1ccc(OC)nc1
- Ki (Oxytocin receptor): 0.0022 µM
- Ki (Vasopressin V1a receptor): 0.0244 µM
- Ki (Vasopressin V2 receptor): > 10 µM

SMILES: COc1ccc(-n2c(C)nnc2N2CC[C@@H](Oc3ccccc3C)C2)cn1
- Ki (Oxytocin receptor): 0.0359 µM
- Ki (Vasopressin V1a receptor): 0.734 µM
- Ki (Vasopressin V2 receptor): > 10 µM
- clearance (Liver microsomes): 32 µL/min/mg

SMILES: COCc1nnc(N2CC[C@@H](Oc3ccc(F)cc3C)C2)n1-c1ccc(OC)nc1
- Ki (Oxytocin receptor): 0.0179 µM
- Ki (Vasopressin V1a receptor): 0.586 µM
- Ki (Vasopressin V2 receptor): > 10 µM
- clearance (Liver microsomes): > 440 µL/min/mg

SMILES: COCc1nnc(N2CC[C@H](Oc3ccccc3C)C2)n1-c1ccc(OC)nc1
- Ki (Oxytocin receptor): 0.207 µM
- Ki (Vasopressin V1a receptor): 0.522 µM
- Ki (Vasopressin V2 receptor): > 10 µM

SMILES: COc1ccc(-n2c(C)nnc2N2CC(Oc3ccccc3)C2)cn1
- Ki (Oxytocin receptor): 0.304 µM
- Ki (Vasopressin V1a receptor): > 10 µM
- Ki (Vasopressin V2 receptor): > 10 µM
- clearance (Liver microsomes): < 7 µL/min/mg

SMILES: COc1ccc(-n2c(C)nnc2N2CC(Oc3ccc(F)cc3C)C2)cn1
- Ki (Oxytocin receptor): 0.0175 µM
- Ki (Vasopressin V1a receptor): 0.608 µM
- Ki (Vasopressin V2 receptor): > 10 µM

SMILES: COCc1nnc(N2CC(Oc3ccc(F)cc3Cl)C2)n1-c1ccc(OC)nc1
- Ki (Oxytocin receptor): 0.0095 µM
- Ki (Vasopressin V1a receptor): 1.12 µM
- Ki (Vasopressin V2 receptor): > 10 µM
- clearance (Liver microsomes): 10 µL/min/mg
- solubility [2]: 0.059 mg/mL (≈ 141 µM)
- CL/F [3]: 2.16 L/h/kg
- half-life [4]: 0.9 h
- Vd (Rattus norvegicus [5]): 2.5 L/kg
- bioavailability [6]: 62%
- CL/F [7]: 0.48 L/h/kg
- half-life [8]: 1.9 h
- Vd (Canis familiaris): 1.3 L/kg
- bioavailability [9]: 81%
- Ki (Substance-P receptor): 6.5 µM
- Ki [10]: 3 µM
- Ki [11]: 4.4 µM

SMILES: COc1ccc(-n2c(C)nnc2N2CCC(Oc3cccc(F)c3C)CC2)cn1
- Ki (Oxytocin receptor): 0.0026 µM
- Ki (Vasopressin V2 receptor): > 10 µM
- clearance (Liver microsomes): 24 µL/min/mg

SMILES: COc1ccc(-n2c(C)nnc2N2CC(Oc3cc(F)ccc3C)C2)cn1
- Ki (Oxytocin receptor): 0.04 µM
- Ki (Vasopressin V1a receptor): 1.68 µM
- Ki (Vasopressin V2 receptor): 2.77 µM

SMILES: COc1ccc(-n2c(C)nnc2N2CC[C@@H](Oc3ccccc3)C2)cn1
- Ki (Oxytocin receptor): 0.17 µM
- Ki (Vasopressin V1a receptor): 1.84 µM
- Ki (Vasopressin V2 receptor): > 10 µM

SMILES: COc1ccc(-n2c(C)nnc2N2CCC(Oc3cc(F)cc(F)c3C)CC2)cn1
- Ki (Oxytocin receptor): 0.0004 µM
- Ki (Vasopressin V1a receptor): 0.175 µM
- Ki (Vasopressin V2 receptor): > 10 µM

SMILES: COCc1nnc(N2CC[C@@H](Oc3cc(F)cc(F)c3C)C2)n1-c1ccc(OC)nc1
- Ki (Oxytocin receptor): 0.0058 µM
- Ki (Vasopressin V1a receptor): 1 µM
- Ki (Vasopressin V2 receptor): > 10 µM
- clearance (Liver microsomes): 107 µL/min/mg

From ChEMBL document CHEMBL1153191, “Triazole oxytocin antagonists: Identification of an aryloxyazetidine replacement for a biaryl substituent” (Bioorg Med Chem Lett, 2010)
